The text below walks through data of ChEMBL document CHEMBL1158756, “Hassallidin A, a glycosylated lipopeptide with antifungal activity from the cyanobacterium Hassallia sp” (2005).

Test [1] relates to Candida albicans. The test is described as follows: Antifungal activity against Candida albicans after 24 hrs. Format: functional. Summed up: (§1)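 Broth microdilution in RPMI-1640; each well held 240 µL medium, 10 µL inoculum (prepared per NCCLS guidelines) and 50 µL of test solution in 50% MeOH. The test solution was a 2-fold series from a 92 µg/mL stock, 4.6 down to 0.14 µg per 50 µL. A drug-free well served as control. Incubation at 35 °C, 24 h for C. albicans and 48 h for A. fumigatus. Growth was read as OD595. MIC was the highest dilution well free from growth. Run in triplicate.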

Another test has as its system Ustilago maydis. Put plainly: Antifungal activity against Ustilago maydis at 10 ug by disk diffusion assay. The following applies: Mycosarcoma maydis. Format: functional, organism-based. The essentials: (§2)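 Disk diffusion on malt agar plates; each disk carried 10 µg in 30 µL of 50% MeOH.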
Test [2] concerns Aspergillus fumigatus. The test is described as follows: Antifungal activity against Aspergillus fumigatus after 48 hrs. Format: functional. Summed up:
as §1

In another test the test system is Fusarium sambucinum. The test is described as follows: Antifungal activity against Fusarium sambucinum at 10 ug by disk diffusion assay. Format: functional, organism-based. Summed up:
as §2

In test [3] the test system is Aspergillus fumigatus. The test is described as follows: Antifungal activity against Aspergillus fumigatus at 10 ug by disk diffusion assay. Type of test: functional, organism-based. Summed up: as §2
Background: Agar diffusion results depend on both activity and mobility in agar.

For the next test, the system named is Streptomyces. Put plainly: Antimicrobial activity against Streptomyces versicolor at 10 ug by disk diffusion assay. Format: functional, organism-based. Summed up: (§3)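 Disk diffusion on LB-agar plates; each disk carried 10 µg in 30 µL of 50% MeOH.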
A further test has as its system Bacillus subtilis. The test is described as follows: Antimicrobial activity against Bacillus subtilis at 10 ug by disk diffusion assay. Type of test: functional, organism-based. Summed up: as §3
Test [4] deals with Candida albicans. The test is described as follows: Antifungal activity against Candida albicans at 10 ug by disk diffusion assay. Type of test: functional, organism-based. Summed up:
as §2

The subject of a further test is Aspergillus niger. Put plainly: Antifungal activity against Aspergillus niger at 10 ug by disk diffusion assay. Type of test: functional, organism-based. Summed up:
as §2

In another test the test system is Nakaseomyces glabratus. Put plainly: Antifungal activity against Candida glabrata at 10 ug by disk diffusion assay. Format: functional, organism-based. The essentials:
as §2

The next test deals with Escherichia coli. The test is described as follows: Antimicrobial activity against Escherichia coli at 10 ug by disk diffusion assay. Type of test: functional, organism-based. Summed up: as §3
The test system of the next test is Penicillium sp. The test is described as follows: Antifungal activity against Penicillium sp. at 10 ug by disk diffusion assay. Type of test: functional, organism-based. The essentials: as §2

Values after ≈ are worked out from the molar mass of the structure shown. Active and inactive are the calls of the source. No cut-off for these calls is given here. Positions of bridges follow the written chain, without caps; N, C: chain ends. Non-standard residues stand in square brackets, D forms with d. Residues, ends and D or L forms follow the SMILES beside them. *: point of attachment. X2 = OC[C@H]1O[C@@H](*)[C@@H](O)[C@@H](O)[C@@H]1O; NMeT = CN[C@H](C(=O)O)[C@@H](C)O; X1 = CCCCCCCCCCCC(O)C(O)C(=O)*; Dhb = C/C=C(\N)C(=O)O

On to `C/C=C1\NC(=O)[C@H](Cc2ccc(O)cc2)NC(=O)[C@H]([C@@H](C)O)NC(=O)[C@@H](NC(=O)[C@@H](NC(=O)C(O)C(O)CCCCCCCCCCC)[C@@H](C)O)[C@@H](C)OC(=O)[C@H](CCC(N)=O)NC(=O)[C@H]([C@@H](C)O[C@@H]2O[C@H](CO)[C@@H](O)[C@H](O)[C@@H]2O)N(C)C(=O)CNC(=O)[C@H](CCC(N)=O)NC1=O` (some centres not stated) [HASSALLIDIN A] (X1-TTTY[Dhb]QG[NMeT](X2)Q; ester 2-C), for which the minimum inhibitory concentration (MIC) in the test with Candida albicans [1] and in the test on Aspergillus fumigatus [2] was 4.8 µg/mL (≈ 3.47 µM) throughout. The result in the test with Ustilago maydis, with Fusarium sambucinum, with Aspergillus fumigatus [3], with Candida albicans [4], with Aspergillus niger and in the test on Nakaseomyces glabratus was Active. Further, the outcome in the test on Penicillium sp. was Active. Besides, the outcome in the test with Streptomyces, in the test with Bacillus subtilis and with Escherichia coli was inactive.

By MIC is commonly meant the lowest concentration that inhibits growth of the organism. A high value points to a need for much substance.
